CASP6 VEID inh: inhibitors of human caspase-6. P55212. purified caspase-6, Z-VEID-R110 cleavage fluorescence. inhibition, % at 12.5 µM. 350,000 tested, 0.53% active;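 active = mean inhibition across replicates at least about 35%, with every replicate also reaching that limit, limit read from the data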;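 also: 0% = median of neutral control wells and 100% = no fluorescence left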
Target sequence (P55212 24-179 limits assumed): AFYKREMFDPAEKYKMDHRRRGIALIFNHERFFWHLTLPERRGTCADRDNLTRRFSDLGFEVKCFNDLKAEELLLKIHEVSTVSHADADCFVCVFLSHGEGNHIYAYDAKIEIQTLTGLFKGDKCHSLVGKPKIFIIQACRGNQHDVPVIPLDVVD
Target sequence (P55212 194-293 limits assumed): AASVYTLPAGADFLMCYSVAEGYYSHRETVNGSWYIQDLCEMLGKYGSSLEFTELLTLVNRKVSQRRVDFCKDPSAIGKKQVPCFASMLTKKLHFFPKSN
UHRF1 binding: human UHRF1 methylated DNA binding inhibitors | 370,000 tested, 0.75% active | inhibition, % at 4.4 µM | UHRF1 binding to methylated oligo, TR-FRET | Q96T88; in the data active = inhibition above about 21%;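 also: UHRF1 SRA domain binding a hemimethylated CpG hairpin DNA probe; 0% = median of test compound wells and 100% = reference inhibitor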
LEDGF integ inh: blocks HIV-1 LEDGF/p75-dependent DNA integration; TR-FRET IN-LEDGF/p75 DNA integration, Eu/Cy5; 370,000 tested, 0.64% active; AID 743269; inhibition, % at 3.7 µM;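 active = inhibition above the screen-wide mean plus 3 SD, cut at about 13% in these data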;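 also: signal is the Cy5 over europium emission ratio at 671 and 618 nm; 0% = plate median of compound wells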
NSD2 HMT inh: inhibitors of human histone methyltransferase NSD2; O96028; NSD2 peptide methylation, AlphaScreen, 120 min; inhibition, % at 12.5 µM; 310,000 tested, 0.54% active; in the data active = inhibition above about 50%
TDP2 absorb: TDP2 (human) inhibition, absorbance primary screen; recombinant TDP2, T5PNP hydrolysis, p-nitrophenol absorbance 415 nm; inhibition, % at 12.8 µM; 370,000 tested, 0.34% active; AID 720702;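 active = inhibition above the mean of all tested compounds plus 3 SD, set per campaign, cut at about 25% in these data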;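 also: 0% = DMSO with enzyme and 100% = buffer with substrate but no TDP2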
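Evaluation: % inhibition relative to enzyme-containing and enzyme-free wells. Material: recombinant human TDP2. Benchmarks: enzyme-free and DMSO wells. Timing: enzyme reaction with compound for 2 h at 37 °C. Compound dosing: 12.8 µM only. Measured by: p-Nitrophenol epi absorbance. Reagent: T5PNP substrate at 5 mM, a TopII-DNA adduct mimic. Replication: single well per compound.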
MBD2 DNA inh: MBD2-methylated oligo binding inhibition; inhibition, % at 4.4 µM; 370,000 tested, 0.31% active; AID 686964; TR-FRET, MBD2 binding to methylated oligonucleotide; in the data active = inhibition above about 13%
Target sequence (Q9UBB5 whole entry, looked up): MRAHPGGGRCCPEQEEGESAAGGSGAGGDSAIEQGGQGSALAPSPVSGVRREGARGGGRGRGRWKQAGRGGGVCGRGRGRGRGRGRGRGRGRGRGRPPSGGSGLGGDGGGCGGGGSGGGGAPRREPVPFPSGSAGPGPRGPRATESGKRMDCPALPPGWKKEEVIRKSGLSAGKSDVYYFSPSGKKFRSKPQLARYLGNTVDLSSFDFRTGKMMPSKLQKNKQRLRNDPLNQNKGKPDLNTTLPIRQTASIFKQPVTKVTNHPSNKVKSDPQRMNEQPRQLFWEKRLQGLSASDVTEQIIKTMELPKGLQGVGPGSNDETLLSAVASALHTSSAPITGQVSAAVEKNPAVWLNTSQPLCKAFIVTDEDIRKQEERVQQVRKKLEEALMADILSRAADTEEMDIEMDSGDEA
AlphaScreen art: interferes with AlphaScreen signal, flagging NSD2 false positives | AlphaScreen artifact counterscreen, preloaded methylated H4 peptide | 1,500 tested, 9.4% active | shares compounds with NSD2 HMT inh | AC35, µM (doses to about 10 µM), for inactives: at the highest dose activity change, negative = signal loss | AID 1053174; call rule not given here
Numbers without * were called inactive; x = not tested or not shown. This is a sample that favours compounds with a hit; in the whole collection about 1.8% have one here.

SMILES	CASP6 VEID inh	UHRF1 binding	LEDGF integ inh	NSD2 HMT inh	TDP2 absorb	MBD2 DNA inh	AlphaScreen art
COC(=O)C[C@@H]1CC[C@H]2[C@H](COc3ccc(NC(=O)Nc4ccc(C)cc4)cc3C(=O)N2C)O1	-0.2	x	x	x	x	x	x
CCCc1[nH]n(-c2nc3ccccc3s2)c(=O)c1C=NCCCN(CC)CC	-47.3	0.2	1.7	53.6*	10.6	-2.2	1.3%
CN(C)CCCNC(=O)C[C@H]1CC[C@@H](NC(=O)Cc2cccnc2)[C@@H](CO)O1	-1.2	x	x	x	x	x	x
S=C(NCc1ccc(Cl)cc1)NCc1ccccn1	1.5	-0.6	-5.3	4.2	-1.9	3.7	x
Cc1c(Cl)c(C(F)(F)F)nn1CC(=O)NCc1ccco1	3.0	-2.1	-2.5	2.7	5.3	-0.6	x
CN(c1ccccc1)c1ncnc2c1ncn2C	-3.5	-1.6	0.0	121.9*	-3.9	4.1	-4.1%
CC(=O)C1=C(O)C(=O)N(Cc2cccnc2)C1c1ccccc1 (stereo not drawn)	x	-11.3	-0.7	130.6*	14.8	-2.2	-2.2%
Cc1ccc(S(=O)(=O)N[C@@H]2CC[C@@H](CCNS(=O)(=O)Cc3ccccc3)O[C@@H]2CO)cc1	-4.4	x	x	x	x	x	x
Cc1ccc(S(=O)(=O)/N=C2/NC(=O)/C(=C\c3cc(Br)cc(Br)c3O)S2)cc1	x	x	x	109.3*	x	x	-3.6%
CCCc1cc(=O)n(-c2nc3ccccc3s2)[nH]1	18.9	-3.9	0.4	79.2*	5.3	4.3	1.5%
Nc1c(C(=O)OCC2CCCO2)c2nc3ccccc3nc2n1C1CCCCC1 (stereo not drawn)	9.9	4.1	2.2	75.9*	7.5	-0.1	-7.0%
N#C[C@@H]1[C@@H](c2ccccc2-c2cccc(F)c2)[C@H](CO)N1C(=O)C1CCCCC1	1.0	x	x	x	x	x	x
Cc1ccc(S(=O)(=O)N2CCN(C(=O)C(F)(F)F)C2c2ccc(N(C)C)cc2)cc1 (stereo not drawn)	-0.9	-1.2	-3.0	121.8*	10.8	0.9	-3.5%
Cc1cc(OCCn2nc(C(=O)O)c3ccccc3c2=O)ccc1C(C)C	4.2	-0.4	-1.6	90.5*	-0.7	3.5	-2.7%
Cc1cnc(CNC(=O)CC2C(=O)NCCN2Cc2ccccc2F)cn1 (stereo not drawn)	0.1	0.2	2.5	3.1	1.2	2.0	x
CCCN=Cc1c(CCC)[nH]n(-c2nc3ccccc3s2)c1=O	x	-2.1	0.3	x	5.8	-4.0	x
Cc1cccc(/N=C/c2c(C)[nH]n(-c3ccccc3)c2=O)n1	-1.4	-6.5	-1.6	0.7	17.8	-2.8	x
COc1ccc(CCCc2n[nH]c(=S)n2C)cc1C	2.0	3.6	0.7	52.3*	-15.6	0.9	-1.7%
Cc1ccccc1NC(=O)CN1CCC(C(=O)c2ccc3c(c2)OCCO3)CC1	-2.1	0.6	-4.4	56.5*	8.4	1.1	-3.2%
Cc1ccc(N2C(=O)c3ccccc3C2Nc2ccc(S(=O)(=O)N3CCOCC3)cc2)nc1 (stereo not drawn)	1.3	2.0	-0.6	x	-6.4	4.1	x
CC(=O)Nc1ccc(NC(=O)C2CC(=O)N=C(N)S2)cc1 (stereo not drawn)	x	-3.4	1.2	18.7	5.2	-1.6	x
N#C/C(C(N)=O)=c1/ccc2c(c1)N1C3=C(CCCC3)CC3CCCCC31N=2 (stereo not drawn)	x	-5.1	-0.8	50.3*	-10.9	-10.8	5.45µM*
CNC[C@@H]1Oc2c(NC(=O)Nc3ccc(F)cc3)cccc2C(=O)N([C@H](C)CO)C[C@H]1C	3.1	x	x	x	x	x	x
Cc1ccc(NC(=O)C[C@H]2CC[C@H]3[C@@H](COc4ccc(NC(=O)C(C)C)cc4C(=O)N3C)O2)cc1	4.5	x	x	x	x	x	x
COc1ccc(OC)c(Nc2nnc(C)c(=O)[nH]2)c1	1.0	3.0	-4.5	-1.7	-5.5	0.9	x
SMILES	CASP6 VEID inh	UHRF1 binding	LEDGF integ inh	NSD2 HMT inh	TDP2 absorb	MBD2 DNA inh	AlphaScreen art
COC(=O)CC1=NN(c2ccc(OC)cc2)C(=O)/C1=C\c1ccc(Cl)cc1	2.0	-10.7	-2.5	55.0*	12.6	-3.3	-2.4%
CSc1nnc2c(n1)OC=Nc1ccccc1-2	x	-2.5	-0.6	67.3*	-5.0	-4.3	-5.4%
Cc1nc(N)sc1-c1nnc(SCC(=O)Nc2ccccc2C(F)(F)F)n1C	x	1.8	1.1	125.4*	5.5	1.9	0.1%
C[C@@H]1CN([C@@H](C)CO)C(=O)c2cc(C#Cc3cccnc3)cnc2O[C@@H]1CN(C)Cc1ccccc1	-0.1	x	x	x	x	x	x
COc1cccc(NS(=O)(=O)c2ccc3c(c2)CCCN3C(C)=O)c1	4.4	4.3	-4.0	-3.1	-14.7	10.6	x
CC(=O)c1cccc(NC(=O)CC2CCCC2)c1	1.9	-2.0	0.6	52.6*	0.3	-3.4	-2.7%
O=C(COc1ccccc1)N/N=C/c1sc(=O)n(Cc2cccc(C(=O)O)c2)c1Cl	14.3	5.6	1.5	62.2*	-1.7	-6.1	-2.9%
COc1ccc(C=C(c2nc3ccccc3s2)c2nc3ccccc3s2)cc1O	x	-4.9	0.6	58.6*	8.5	-0.1	-10.0%
Cc1c(C)n(Cc2ccccc2)c2ccc(C(=O)OCCN(C)C)cc12	-14.6	3.2	1.7	50.5*	-13.2	2.7	-18.8%
CCN(CC)CCNC(=O)c1cc(-c2ccc(Br)s2)nc2ccccc12	-3.9	-0.9	0.4	3.3	-1.9	-5.2	x
COc1ccc(NC(=O)N(C)C[C@H]2Oc3ccc(NS(=O)(=O)c4ccc(F)cc4)cc3CC(=O)N([C@@H](C)CO)C[C@H]2C)cc1	-1.3	x	x	x	x	x	x
C[C@@H]1CN([C@@H](C)CO)C(=O)c2cccc(NC(=O)c3ccncc3)c2O[C@@H]1CN(C)S(=O)(=O)c1ccc(F)cc1	-1.2	x	x	x	x	x	x
CCN(CC)CCCN(Cc1cc2cc(OC)ccc2[nH]c1=O)C(=O)Nc1ccc(F)cc1	x	-3.5	-1.1	85.7*	-2.9	-4.8	-7.5%
O=C(NCC1CC1)c1ccc(-n2ccnc2)c2ccoc12	5.0	24.8*	10.4	63.2*	-21.0	8.8	-2.8%
CC(=O)c1cccc(NC(=O)c2csc(-n3nc(C)cc3C(F)(F)F)n2)c1	x	-1.5	1.1	125.5*	-4.7	-6.7	0.6%
C[C@@H]1CN([C@@H](C)CO)C(=O)Cc2cc(NC(=O)Cc3cn(C)c4ccccc34)ccc2O[C@H]1CN(C)C(=O)Nc1ccc2c(c1)OCO2	-6.5	x	x	x	x	x	x
Cc1cccc(Nc2nc(NCc3ccco3)nc(N)c2[N+](=O)[O-])c1	3.7	5.4	0.1	96.4*	-12.2	4.7	-5.3%
C/C(NCCc1ccccc1)=C1/CCOC1=O	0.3	1.2	1.7	65.0*	9.1	1.7	-5.9%
O=C(COc1ccccc1O)NCCN1CCOCC1	1.7	4.6	-4.9	51.6*	-18.2	-1.2	2.2%

Assay outcomes deposited in PubChem BioAssay by several laboratories.
